Screens deposited in PubChem by The Scripps Research Institute Molecular Screening Center.
An excerpt weighted towards active compounds, which were near 2.7% of everything screened.
CHO parental Ca: signal in parental CHO cells, OX1R antagonist counter-screen; inhibition, % at 5.6 µM; 0.63% of 330,000 active; parental CHO-K1, ATP-induced calcium, Fluo-8 fluorescence;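 active = inhibition above that plate's mean sample inhibition plus 3 SD, cut at about 26% in these data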;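 note: 0% = ATP-challenged DMSO wells and 100% = DMSO wells without ATP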
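material = parental CHO cells | also added = ATP as calcium-mobilizing challenge | dosing = single point at 5.6 µM | detection = intracellular calcium via Fluo-8 no-wash fluorescent dye | read-out = % inhibition | benchmarks = low control ATP plus DMSO, high control DMSO only | repeats = one well per compound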
V1R ag counter: activates human V1a receptor in oxytocin agonist counter-screen. CHO-V1R cells, Fluo-8 calcium fluorescence, agonist mode; 0% DMSO, 100% 3 nM vasopressin. activation, % at 3 µM. 0.25% of 320,000 active. AID 2797;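 active = activation above the mean activation of all tested compounds plus 3 SD, per screening run, cut at about 20% in these data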;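 note: signal is peak over basal fluorescence ratio across a 100 second FLIPR read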
OXTR agonist: agonists of human oxytocin receptor; activation, % at 3 µM; CHO-OTR cells, Fluo-8 calcium fluorescence; normalized: DMSO 0%, oxytocin 100%; P30559; AID 2435; 0.32% of 320,000 active;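 active = activation above the mean of all tested compounds plus 3 SD, cutoff set per screening run, cut at about 20% in these data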;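 note: peak over basal fluorescence ratio from a 100 s FLIPR kinetic read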
Target sequence (P30559 whole entry, looked up): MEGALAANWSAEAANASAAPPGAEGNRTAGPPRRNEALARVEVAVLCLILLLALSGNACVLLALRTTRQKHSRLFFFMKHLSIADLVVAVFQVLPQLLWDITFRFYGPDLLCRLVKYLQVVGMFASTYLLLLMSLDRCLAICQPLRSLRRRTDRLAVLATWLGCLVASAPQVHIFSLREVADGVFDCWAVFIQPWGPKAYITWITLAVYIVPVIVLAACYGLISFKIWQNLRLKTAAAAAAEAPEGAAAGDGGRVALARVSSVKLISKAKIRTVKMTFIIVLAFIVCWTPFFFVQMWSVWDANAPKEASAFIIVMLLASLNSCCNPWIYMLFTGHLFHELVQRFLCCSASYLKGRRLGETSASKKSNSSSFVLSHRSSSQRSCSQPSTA
OX1R antag-1: blocks the human orexin 1 receptor | OX1R-expressing cells, FRET antagonist read-out | AID 485270 | inhibition, % at 6.6 µM | 1.8% of 330,000 active; in the data active = inhibition mostly above about 38%, no sharp cut-off; inactive = mostly below about 40%;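 note: 0% = agonist challenge alone and 100% = reference antagonist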
OXTR potentiator: potentiates the human oxytocin receptor response. P30559. CHO-OTR cells, Fluo-8 calcium fluorescence, potentiator mode; 0% = oxytocin EC15, 100% = EC100. activation, % at 3 µM. 0.061% of 320,000 active;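 active = activation above that plate's cutoff, the mean activation of tested compounds plus 3 SD, cut at about 6.6% in these data, passing the limit was not always enough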;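 note: 100% uses oxytocin at 75 nM as the full agonist control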
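assay system = CHO-OTR cells, human receptor | schedule = compound 6 min at room temperature before oxytocin, 100 s read | detection = Fluo-8 intracellular calcium fluorescence, ex 470-495, em 515-575 nm | evaluation = normalized max/min fluorescence ratio, % activation | control set = EC15 oxytocin alone as 0%, 75 nM oxytocin (EC100) as 100%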
OX1R antag-2: antagonists of human orexin 1 receptor; O43613; CHO/OX1R cells, Fluo-8 calcium fluorescence, orexin A; inhibition, % at 5 µM; 0.43% of 330,000 active; AID 434989;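 active = inhibition above its plate's threshold, mean inhibition of all tested compounds on the plate plus 3 SD, cut at about 37% in these data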;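 note: 0% = orexin A challenge wells and 100% = SB-334867-A antagonist wells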
OX1R Fluo8 conf: confirmation of human orexin 1 receptor antagonists | shares compounds with OX1R antag-2 | inhibition, % at 5 µM | 38% of 1,100 active | CHO/OX1R cells, orexin A calcium Fluo-8 fluorescence; in the data active = inhibition above about 29%;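 note: 0% = agonist challenge alone and 100% = reference antagonist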
CHO Ca triplic: counter-screen for OX1R antagonists: effect in parental CHO cells. AID 492965. inhibition, % at 5.6 µM. 9.3% of 1,100 active. shares compounds with OX1R antag-2. parental CHO-K1, ATP-induced calcium, Fluo-8 fluorescence;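 active = inhibition above a per-plate limit, the mean inhibition of that plate's test compounds plus 3 SD, cut at about 25% in these data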;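 note: 0% = ATP challenge with DMSO and 100% = DMSO without ATP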
The depositor's hits bear a star; . = no result given.

SMILES | CHO parental Ca | V1R ag counter | OXTR agonist | OX1R antag-1 | OXTR potentiator | OX1R antag-2 | OX1R Fluo8 conf | CHO Ca triplic
CC(=O)c1c(-c2ccc(Cl)cc2)c2ccccc2[nH]c1=O | -11.9 | -0.3 | -1.9 | 11.5 | -8.7 | -21.3 | . | .
O=C(CSc1ncnc2c1cnn2CCc1ccccc1)Nc1cccc(C(F)(F)F)c1 | 24.0 | 3.7 | 0.5 | 37.8 | -8.7 | 60.6* | -8.5 | -9.1
CC(C)N(C(=O)[C@H]1CC(CC(=O)NCC23CC4CC(CC(C4)C2)C3)C(=O)N2CCc3c([nH]c4ccccc34)[C@]12C)C(C)C (some centres not stated) | 1.1 | 0.8 | -0.3 | -2.5 | 0.0 | -24.9 | . | .
O=C(COC(=O)c1c[nH]c2ccccc12)Nc1ccccc1 | -4.4 | 4.6 | 6.1 | 11.9 | -7.3 | -4.2 | . | .
CCN1/C(=C/c2cc[n+](C)cc2)C=Cc2cc(C)ccc21 | 25.0 | -0.6 | 0.7 | 27.7 | -1.3 | 11.3 | . | .
CCCc1cc(C(=O)Nc2cccc(C(C)=O)c2)no1 | -5.4 | 0.6 | -2.2 | 22.5 | 0.4 | -17.2 | . | .
COc1ccc(C(=O)Nc2ccc(Cl)c(S(=O)(=O)Nc3ccccc3OC)c2)cc1 | -3.3 | 7.8 | 9.7 | 30.5 | -10.3 | 32.4 | 14.8 | 3.2
Cc1c([N+](=O)[O-])cnc(Sc2ccccc2)c1[N+](=O)[O-] | -12.7 | -0.4 | -2.8 | 36.4 | 1.9 | -31.9 | . | .
COc1ccc(-c2ocnc2C(=O)NCc2nn(-c3ccccc3)nc2C)cc1 | 24.5 | 3.6 | 4.2 | 24.6 | -14.1 | 37.6 | 8.3 | 29.2*
COc1ccc(CN2C(=O)NC(C)(c3ccc(C)cc3)C2=O)cc1F (configuration not stated) | -19.8 | 0.8 | -1.1 | 7.6 | -24.5 | 55.6* | -1.5 | 2.0
COC(=O)C(Cc1ccc(O)cc1)N1Cc2ccccc2C1=O (configuration not stated) | -2.2 | 3.4 | 3.9 | 4.5 | -4.8 | -8.5 | . | .
Cc1ccc(S(=O)(=O)N2[C@@H](c3ccccc3F)C(C(=O)O)=CC[C@H]2c2cccc(Cl)c2)cc1 | -17.0 | -0.6 | -0.7 | 43.8 | -13.8 | -12.6 | . | .
Cc1cc(C)nc(/N=C(\N)Nc2ccc(F)c([N+](=O)[O-])c2)n1 | 11.9 | 8.2 | 11.7 | 28.6 | -18.5 | 25.1 | 39.7* | 8.2
CCCn1c(N)c(C(=O)CSc2nc3ccccc3s2)c(=O)[nH]c1=O | 2.8 | 12.0 | 10.1 | 26.6 | -14.4 | 44.6* | 22.2 | 2.6
C=CC[C@H](CC(=O)N(CCO)Cc1ccccc1)C(=O)N[C@H](C)COC(=O)[C@@H](CC=C)CC(=O)OC(C)(C)C | -6.0 | 0.1 | -2.1 | 11.0 | -2.4 | -21.3 | . | .
Fc1ccc(C2=CC(c3ccc(Br)o3)n3ncnc3N2)cc1 (configuration not stated) | 35.9 | 34.2* | 50.6* | 20.2 | -12.0 | 47.4 | 5.0 | 8.6
CC(=O)c1cccc(Nc2nc3ccccc3n3cnnc23)c1 | -8.8 | 3.6 | -1.5 | 25.9 | -14.8 | -1.0 | . | .
CCCCCCCCn1c(=O)c(C(=O)OC)c(N)c2ccccc21 | -3.7 | 3.6 | 4.0 | 26.2 | -15.9 | 25.2 | 19.2 | 35.4*
CCC(C)(C)NC(=O)CN(C(=O)c1csnn1)c1cccc2c1CCCC2 | -5.2 | -1.1 | 0.2 | 8.1 | -6.4 | -11.5 | . | .
CC1=CC(C)(C)N(S(=O)(=O)c2ccc(C)cc2)c2ccc(C)cc21 | -0.3 | -0.8 | -1.3 | 23.3 | -9.0 | 40.4 | -4.3 | 55.6*
CN1C2CCC1/C(=C/c1cccn1C)C(=O)/C2=C\c1cccn1C | 23.1 | 44.9* | 44.7* | 37.0 | -12.6 | 37.5 | 18.5 | 11.6
O=C(CCN1C(=O)C2CC=CCC2C1=O)Nc1nc(-c2ccc(F)c(F)c2)cs1 (configuration not stated) | 6.1 | 11.0 | 7.7 | 4.0 | -9.8 | 21.9 | . | .
Cc1ccc(C)c(OCCn2cc(C(=O)O)c3ccccc32)c1 | -7.1 | 5.3 | 16.2 | 22.1 | -13.0 | 7.2 | . | .
O=C(COc1ccccc1[N+](=O)[O-])Nc1ccc(N2CCN(C(=O)c3cccs3)CC2)cc1 | 24.9 | 11.3 | 10.7 | 34.3 | -31.8 | 22.2 | 62.2* | 35.9*
Cc1cc([N+](=O)[O-])ccc1NCc1ccccc1 | 18.0 | -0.1 | -2.1 | 12.5 | -7.6 | 49.6* | 18.1 | 16.2
SMILES | CHO parental Ca | V1R ag counter | OXTR agonist | OX1R antag-1 | OXTR potentiator | OX1R antag-2 | OX1R Fluo8 conf | CHO Ca triplic
COc1cccc(C(=O)N=c2sc3cc(S(C)(=O)=O)ccc3n2C)c1 | 5.8 | 0.4 | 2.8 | 56.5 | -19.0 | 30.3 | 20.3 | 6.3
COc1ccc(N2C(=O)CSC2c2ccc([N+](=O)[O-])cc2)cc1 (configuration not stated) | 3.2 | 4.5 | 2.3 | 12.7 | -15.7 | -14.9 | . | .
C=CCNc1nc(N(c2ccccc2)c2ccccc2)nc(-n2ccnc2)n1 | 2.6 | 0.1 | -0.9 | 9.6 | -4.1 | 19.4 | 87.9* | 12.6
Cc1ncsc1CCOC(=O)c1ccc(N2CCOCC2)c([N+](=O)[O-])c1 | 18.4 | 10.1 | 13.6 | 52.9 | -33.2 | 34.3 | 13.3 | 21.5
CCOC(=O)C1=C(CN2CCN(C(=O)c3ccco3)CC2)NC(=O)NC1c1ccc(OC)cc1 (configuration not stated) | -15.3 | 1.6 | 0.7 | 5.4 | 3.1 | -18.1 | . | .
CN1/C(=C/C(=S)NC(=O)C2(C)CC2(Cl)Cl)C(C)(C)c2ccccc21 (configuration not stated) | -20.1 | 0.2 | -3.2 | 16.5 | -10.1 | 20.4 | . | .
COc1cccc(/C=C/C(=O)Nc2cccc(C(C)=O)c2)c1OC | -8.8 | 0.1 | 0.6 | 15.1 | -13.6 | -19.8 | . | .
COC(=O)Nc1cc(C)nc2ccccc12 | 1.4 | 0.6 | -0.1 | 15.6 | -5.5 | 3.5 | . | .
O=C(O)c1cccc(NC(=O)c2cn(-c3ccccc3)nc2-c2cccc(Br)c2)c1 | 18.3 | 1.9 | 4.2 | 17.2 | -16.1 | 30.2 | 27.1 | 33.0*
CC(=O)Oc1ccc(N2C(=O)c3cccc4c([N+](=O)[O-])ccc(c34)C2=O)cc1 | 25.0 | -0.4 | -0.5 | 29.6 | -11.8 | 43.8* | 34.6* | 28.8*
CC(C)C(=O)N(c1ccc2oc(=O)sc2c1)S(=O)(=O)c1cccs1 | -5.6 | 0.2 | 1.4 | 16.1 | 0.6 | -1.9 | . | .
CC(=O)Oc1cccc(C(=O)Nc2ccc(NC(=O)c3cccs3)cc2)c1 | 14.2 | 1.9 | 1.8 | 12.3 | -4.1 | -3.5 | . | .
